Measured values taken from PMC10793424 (bioRxiv, 2024).
Where two headings read alike, the source gives them in different places.

Tests used:
[1] = tested on: PTH secretion from parathyroid glands; experiment: Ex vivo parathyroid gland culture: PTH secretion and Ca2+ set-point; assay type: cell-based, mouse
Outline: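 Glands from 4-week-old wild-type C57/B6 mice, incubated sequentially with rising test compound (0.01 nM–50 µM) at 0.75 mM [Ca2+]e for dose-response. For set-point, 50 or 500 nM compound under rising [Ca2+]e. PTH secretion rate per gland per hour was normalized between vehicle basal rate (0.5 mM) and rate at 3.0 mM. Set-point is the [Ca2+]e suppressing 50% of Ca-suppressible secretion. n = 8 gland groups, mean ± SEM.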

serum PTH = experiment: Serum PTH after subcutaneous injection; assay type: in vivo, C57/B6 mice; details: WT B6 mice
Outline: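 Wild-type B6 mice given subcutaneous injections. Serum PTH was followed over 8 h after 1 mg/kg or 10 mg/kg. Dose comparison used serum PTH sampled 30 min after injection at several doses. n = 10 mice per dose, n = 5 at 10 mg/kg. Reference compound doses were corrected for molecular weight to match molar amounts. Unpaired Student's t-test.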

[2] = plasma, 3 mg/kg subcutaneous, CD-1 mice
[3] = for duration of significantly lowered serum calcium / lowest level of serum calcium: 3 mg/kg subcutaneous; for lowest level of serum calcium: from 2.2 mM
in vivo = details: male, CD-1, mouse, sc, 3 mg/kg
[4] = 1 mg/kg (3.1 µmol/kg, equimolar) subcutaneous

Row | SMILES | calcium set point for PTH secretion ([1]; PAM at 50 nM, vehicle 1.47 mM) | calcium set point for PTH secretion ([1]; PAM at 500 nM, vehicle 1.5 mM) | suppression of PTH secretion (serum PTH) (serum PTH; [4]) | suppression of PTH secretion (serum PTH) (serum PTH; 10 mg/kg (31 µmole/kg) subcutaneous) | Cmax [2] | time of Cmax [2] | duration of significantly lowered serum calcium [3] | lowest level of serum calcium [3] | Cmax (in vivo) | IC50 ([1]; Mus musculus, read-out: IC50 in suppressing PTH secretion) | hypocalcemic action ([3]; 3.1 µmol/kg (~1 mg/kg) subcutaneous)
1 | C[C@@H](NCCCc1cccc(C(F)(F)F)c1)c1cccc2ccccc12 [cinacalcet] | 1.23 mM | ~ 0.94 mM | less effective | fully suppress | 150 nM | 15 min | more than 8 hrs | 1.7 mM | 58.9 ng/mL |  | 
2 | C[C@@H](N[C@H]1CCN(c2ccc(CC(=O)O)cc2)C1)c1cccc2ccccc12 [evocalcet] | 1 mM | 0.76 mM | fully suppress |  |  | 60 min | more than 8 hrs | 1.6 mM |  | 998 nM | particularly robust
